Assay results: ChEMBL document CHEMBL1128695, “Synthesis and antiviral activity of 8-aza analogs of chiral [2-(phosphonomethoxy) propyl]guanines” (J Med Chem, 1995)

Assays:
MT4 [1] = assay: Cytotoxic concentration required to reduce viability of mock-infected MT-4 cells (4 days); type: functional; conditions: Homo sapiens, MT4, 96 h
Procedure, shortened: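 Mock-infected MT-4 cells, 1×10^4/well, incubated with serial compound dilutions (DMSO stock 100 mg/mL diluted in RPMI/10% FCS) for 4 days at 37 °C, run alongside the antiviral test.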

MT4 [2] = assay: Protection of MT-4 cells against the cytopathic effect of HIV-2 (8 days); type: functional, cell-based; conditions: Homo sapiens, MT4, 192 h
Procedure, shortened: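 MT-4 cells (1×10^4/well, RPMI/10% FCS) with compound dilutions, infected with HIV-2 ROD at 100 CCID50 (MOI 0.01). Stock from persistently infected CEM supernatant.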

[3] = Selectivity Index measured as the ratio of CC50 to that of EC50 (HIV-1) values.; type: functional
Procedure, shortened: (§1)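 HIV-1 IIIB (100 CCID50, MOI 0.01) was added to 1×10^4 MT-4 cells per well in RPMI/10% FCS with serial compound dilutions, made from a 100 mg/mL DMSO stock. After 4 days at 37 °C, viable cells were counted by MTT. […] SI = CC50/EC50.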

[4] = Selectivity Index measured as the ratio of CC50 to that of EC50 (HIV-2) values.; type: functional
Procedure, shortened: (§2)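 HIV-2 ROD (100 CCID50, MOI 0.01) infected 1×10^4 MT-4 cells per well in RPMI/10% FCS containing compound dilutions, made from a 100 mg/mL DMSO stock. After 8 days at 37 °C, MTT read viability. […] The CC50 comes from parallel mock-infected MT-4 cultures by MTT over 4 days. The index is the CC50/EC50 ratio.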

MT4 [5] = assay: Protection of MT-4 cells against the cytopathic effect of HIV-1 (4 days); type: functional, cell-based; conditions: Homo sapiens, MT4, 96 h
Procedure, shortened: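 MT-4 cells (1×10^4/well, RPMI/10% FCS) with compound dilutions, infected with HIV-1 IIIB at 100 CCID50 (MOI 0.01). Stock from persistently infected H9/IIIB supernatant, titrated in C8166 by syncytia scoring.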

[6] = Selectivity Index measured as the ratio of CC50 to that of EC50(HIV-1) values.; type: functional; procedure, shortened: as §1
[7] = Selectivity Index measured as the ratio of CC50 to that of EC50(HIV-2) values.; type: functional; procedure, shortened: as §2

Compound	CC50 (MT4 [1]) [µM]	EC50 (MT4 [2]) [µM]	Selectivity index [3]	Selectivity index [4]	EC50 (MT4 [5]) [µM]	Selectivity index [6]	Selectivity index [7]
Nc1nc2c(ncn2CCOCP(=O)(O)O)c(=O)[nH]1 [GS-438]	2.4	0.2	12.6	12	0.19	–	–
C[C@@H](Cn1cnc2c(O)nc(N)nc21)OCP(=O)(O)O	> 400	4.5	> 89	> 89	4.5	–	–
C[C@H](Cn1nnc2c(O)nc(N)nc21)OCP(=O)(O)O	> 400	200	> 4.3	2	93	–	–
C[C@H](Cn1nc2nc(N)nc(O)c2n1)OCP(=O)(O)O	> 400	> 400	–	–	> 400	–	–
C[C@H](Cn1cnc2c(O)nc(N)nc21)OCP(=O)(O)O	> 48	30	2.5	1.6	19	–	–
C[C@@H](Cn1nc2nc(N)nc(O)c2n1)OCP(=O)(O)O	> 400	73	–	–	53	> 7.5	> 5.5
Cc1cn([C@H]2C[C@H](N=[N+]=[N-])[C@@H](CO)O2)c(=O)[nH]c1=O [ZIDOVUDINE]	> 20	–	–	–	–	–	–
C[C@@H](Cn1nnc2c(O)nc(N)nc21)OCP(=O)(O)O	> 400	12.5	> 33	> 32	12	–	–
